Results as given in ChEMBL document CHEMBL4387720, “Lead generation of 1,2-dithiolanes as exon 19 and exon 21 mutant EGFR tyrosine kinase inhibitors” (Bioorg Med Chem Lett, 2019).
Each block holds one molecule with its values, some of them ahead of it.

Legend:
[1] = biological target: T1, Epidermal growth factor receptor (Homo sapiens, UniProt P00533, L858R)
[2] = biological target: Epidermal growth factor receptor (Homo sapiens, UniProt P00533); assay: Inhibition of probe binding to wild type EGFR (unknown origin) using rabbit reticulate lysate system after 1 hr by luminescence assay
Epidermal growth factor receptor (Homo sapiens, UniProt P00533), sequence (P00533 whole entry): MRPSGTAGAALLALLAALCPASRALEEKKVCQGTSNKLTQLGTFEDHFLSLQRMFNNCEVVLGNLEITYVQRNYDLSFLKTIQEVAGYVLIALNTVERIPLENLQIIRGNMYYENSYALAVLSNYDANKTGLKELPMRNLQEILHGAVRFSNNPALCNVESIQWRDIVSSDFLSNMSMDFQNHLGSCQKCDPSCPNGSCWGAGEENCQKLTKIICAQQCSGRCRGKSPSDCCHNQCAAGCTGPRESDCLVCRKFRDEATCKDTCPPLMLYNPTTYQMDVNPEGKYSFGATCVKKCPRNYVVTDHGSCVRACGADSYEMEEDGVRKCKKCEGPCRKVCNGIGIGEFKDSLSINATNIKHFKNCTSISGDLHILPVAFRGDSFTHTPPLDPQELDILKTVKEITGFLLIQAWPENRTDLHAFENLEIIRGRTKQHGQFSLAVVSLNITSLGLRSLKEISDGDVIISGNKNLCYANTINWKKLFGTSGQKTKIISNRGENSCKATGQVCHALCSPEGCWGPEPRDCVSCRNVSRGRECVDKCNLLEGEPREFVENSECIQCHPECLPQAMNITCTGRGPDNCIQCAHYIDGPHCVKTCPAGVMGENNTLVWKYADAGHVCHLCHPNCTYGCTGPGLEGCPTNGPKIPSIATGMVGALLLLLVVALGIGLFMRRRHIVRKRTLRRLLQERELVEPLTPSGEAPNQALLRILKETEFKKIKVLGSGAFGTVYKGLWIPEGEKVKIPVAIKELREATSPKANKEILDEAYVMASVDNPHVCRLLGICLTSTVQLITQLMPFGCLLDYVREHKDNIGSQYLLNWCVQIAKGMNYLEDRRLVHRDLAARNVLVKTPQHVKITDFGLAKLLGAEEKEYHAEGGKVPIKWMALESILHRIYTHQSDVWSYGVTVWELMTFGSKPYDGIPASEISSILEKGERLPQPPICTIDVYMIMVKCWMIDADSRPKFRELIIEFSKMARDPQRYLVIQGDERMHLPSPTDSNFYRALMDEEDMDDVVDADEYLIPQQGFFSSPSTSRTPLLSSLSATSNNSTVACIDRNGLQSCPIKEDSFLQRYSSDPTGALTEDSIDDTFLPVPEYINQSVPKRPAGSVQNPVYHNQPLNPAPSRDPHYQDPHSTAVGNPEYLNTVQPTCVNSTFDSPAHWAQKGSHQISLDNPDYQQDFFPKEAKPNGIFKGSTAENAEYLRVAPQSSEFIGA

[3] = biological target: Receptor tyrosine-protein kinase erbB-2 (Homo sapiens, UniProt P04626); assay: Inhibition of probe binding to HER2 (unknown origin) using rabbit reticulate lysate system after 1 hr by luminescence assay
Receptor tyrosine-protein kinase erbB-2, sequence (P04626 whole entry): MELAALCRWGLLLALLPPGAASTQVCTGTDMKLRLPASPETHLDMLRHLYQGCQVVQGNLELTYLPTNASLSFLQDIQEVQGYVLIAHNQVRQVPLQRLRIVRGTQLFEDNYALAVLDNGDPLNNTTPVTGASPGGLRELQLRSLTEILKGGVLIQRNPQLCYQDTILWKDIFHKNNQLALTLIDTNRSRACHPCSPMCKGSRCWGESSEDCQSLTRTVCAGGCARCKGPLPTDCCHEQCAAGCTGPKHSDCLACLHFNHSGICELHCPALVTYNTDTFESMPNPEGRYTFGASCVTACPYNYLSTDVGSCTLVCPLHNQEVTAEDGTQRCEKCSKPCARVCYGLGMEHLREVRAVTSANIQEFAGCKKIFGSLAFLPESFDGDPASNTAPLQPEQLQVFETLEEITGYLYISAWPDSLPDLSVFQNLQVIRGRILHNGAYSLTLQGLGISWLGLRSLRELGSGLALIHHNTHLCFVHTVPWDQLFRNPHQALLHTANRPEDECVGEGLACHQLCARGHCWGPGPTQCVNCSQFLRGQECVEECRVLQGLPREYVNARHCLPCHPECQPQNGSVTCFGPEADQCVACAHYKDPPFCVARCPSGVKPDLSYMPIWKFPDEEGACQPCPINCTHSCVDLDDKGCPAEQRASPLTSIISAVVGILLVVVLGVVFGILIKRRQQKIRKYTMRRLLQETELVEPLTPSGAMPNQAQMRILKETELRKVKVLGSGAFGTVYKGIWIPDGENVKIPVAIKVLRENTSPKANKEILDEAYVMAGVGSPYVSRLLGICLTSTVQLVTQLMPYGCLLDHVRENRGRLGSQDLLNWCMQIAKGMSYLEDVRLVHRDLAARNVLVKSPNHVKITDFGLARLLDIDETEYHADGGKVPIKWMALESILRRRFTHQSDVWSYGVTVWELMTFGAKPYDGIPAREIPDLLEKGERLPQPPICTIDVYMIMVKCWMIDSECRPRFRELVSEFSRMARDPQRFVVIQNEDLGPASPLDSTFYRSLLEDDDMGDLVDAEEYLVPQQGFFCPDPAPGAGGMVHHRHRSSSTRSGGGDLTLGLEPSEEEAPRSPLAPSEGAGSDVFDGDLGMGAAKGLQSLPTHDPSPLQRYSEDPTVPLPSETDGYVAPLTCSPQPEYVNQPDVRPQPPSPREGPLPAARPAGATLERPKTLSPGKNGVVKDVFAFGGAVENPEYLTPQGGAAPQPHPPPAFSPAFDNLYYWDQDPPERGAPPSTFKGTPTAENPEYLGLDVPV
Procedure, shortened: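 Homogeneous competition binding in rabbit reticulocyte lysate with kinase expressed in the lysate. IC50 taken from a ten-point dose-response curve; value is the average of triplicate experiments.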

Homo sapiens = species on record: Homo sapiens; assay: Selectivity ratio, ratio of IC50 for probe binding to HER2 (unknown origin) to IC50 for probe binding to EGFR L858R mutant (unknown origin)
Procedure, shortened: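 Ratio of two IC50 values measured in the rabbit reticulocyte lysate competition binding assay: HER2 and EGFR L858R. Each IC50 comes from displacement of an active-site-dependent probe, read by luminescence, with a ten-point dose-response. Each IC50 is the average of triplicate experiments.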

NCI-H322M [4] = assay: cells; assay type: functional; conditions: Homo sapiens, 48 h
NCI-H460 = assay: cells; assay type: functional; conditions: Homo sapiens, NCI-H460, 48 h
MOLT-4 [5] = assay: cells; assay type: functional; conditions: Homo sapiens, MOLT-4, 48 h
MOLT-4 [6] = assay: Therapeutic index, ratio of LC50 for human MOLT4 cells to GI50 for human MOLT4 cells; assay type: functional
Procedure, shortened: (§1)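 NCI-60 panel screen using five-dose response curves, each value an average of 2 experiments. […] The therapeutic index is calculated as LC50/GI50 for the same cell line.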

NCI-H322M [7] = assay: Therapeutic index, ratio of LC50 for human NCI-H322M cells to GI50 for human NCI-H322M cells; assay type: functional
Procedure, shortened: as §1

CCRF-CEM [8] = assay: Cytotoxicity against human CCRF-CEM cells assessed as reduction in measured protein incubated for 48 hrs by SRB assay; assay type: functional; conditions: read-out: LC50 (the source's name)
Procedure, shortened: (§2)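 Tested in the NCI-60 panel with a five-dose response curve, each value the mean of 2 experiments.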

A549 = assay: cells; assay type: functional; conditions: Homo sapiens, A549, 48 h
CCRF-CEM [9] = assay: Therapeutic index, ratio of LC50 for human CCRF-CEM cells to GI50 for human CCRF-CEM cells; assay type: functional
Procedure, shortened: as §1

NCI-H322M [10] = assay: Cytotoxicity against human NCI-H322M cells assessed as reduction in measured protein incubated for 48 hrs by SRB assay; assay type: functional; conditions: read-out: LC50 (the source's name)
Procedure, shortened: as §2

MOLT-4 [11] = assay: Cytotoxicity against human MOLT4 cells assessed as reduction in measured protein incubated for 48 hrs by SRB assay; assay type: functional; conditions: MOLT-4, 48 h, read-out: LC50 (the source's name)
Procedure, shortened: as §2

CCRF-CEM [12] = assay: cells; assay type: functional; conditions: Homo sapiens, 48 h
[13] = biological target: Epidermal growth factor receptor (Homo sapiens, UniProt P00533, E746-A750DEL); assay: Binding affinity to human partial length EGFR E746-A750 deletion mutant expressed in bacterial expression system by KinomeScan assay
Epidermal growth factor receptor (Homo sapiens, UniProt P00533, E746-A750DEL), sequence (P00533 whole entry E746-A750del, looked up): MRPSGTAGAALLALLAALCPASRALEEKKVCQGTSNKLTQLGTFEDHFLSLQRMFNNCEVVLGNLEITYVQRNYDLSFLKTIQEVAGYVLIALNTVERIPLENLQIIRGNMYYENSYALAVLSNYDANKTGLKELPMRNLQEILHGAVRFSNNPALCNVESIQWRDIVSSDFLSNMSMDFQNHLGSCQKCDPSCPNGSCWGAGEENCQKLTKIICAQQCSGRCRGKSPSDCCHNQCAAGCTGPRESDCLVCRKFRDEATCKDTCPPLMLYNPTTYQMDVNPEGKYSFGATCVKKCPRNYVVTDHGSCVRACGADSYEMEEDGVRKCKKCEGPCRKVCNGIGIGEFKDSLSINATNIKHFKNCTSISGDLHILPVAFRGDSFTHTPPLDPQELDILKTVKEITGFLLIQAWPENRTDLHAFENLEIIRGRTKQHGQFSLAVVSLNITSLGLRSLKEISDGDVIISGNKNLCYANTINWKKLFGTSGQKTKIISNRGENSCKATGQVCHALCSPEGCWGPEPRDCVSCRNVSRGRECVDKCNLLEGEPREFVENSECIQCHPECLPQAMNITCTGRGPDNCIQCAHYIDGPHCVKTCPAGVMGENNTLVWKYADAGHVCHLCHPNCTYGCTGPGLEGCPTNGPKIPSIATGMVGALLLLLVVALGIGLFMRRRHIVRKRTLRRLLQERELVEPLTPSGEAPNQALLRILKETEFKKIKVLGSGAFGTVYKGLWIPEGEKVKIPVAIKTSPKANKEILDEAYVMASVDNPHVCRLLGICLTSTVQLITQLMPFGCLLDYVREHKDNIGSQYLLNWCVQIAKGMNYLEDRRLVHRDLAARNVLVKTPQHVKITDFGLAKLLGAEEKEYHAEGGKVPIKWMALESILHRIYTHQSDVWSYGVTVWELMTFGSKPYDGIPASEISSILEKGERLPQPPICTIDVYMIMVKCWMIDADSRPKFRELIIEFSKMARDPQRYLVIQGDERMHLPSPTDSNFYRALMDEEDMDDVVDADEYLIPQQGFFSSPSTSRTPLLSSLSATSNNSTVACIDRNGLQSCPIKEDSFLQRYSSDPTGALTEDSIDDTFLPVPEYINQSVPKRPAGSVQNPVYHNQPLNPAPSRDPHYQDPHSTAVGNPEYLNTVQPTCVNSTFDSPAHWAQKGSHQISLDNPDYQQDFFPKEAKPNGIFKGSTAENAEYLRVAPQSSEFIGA
Procedure, shortened: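 Competition binding against an immobilized active-site-directed ligand. Bound kinase is quantified by qPCR of its DNA tag. Kd values come from duplicate 11-point dose-response curves.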

[14] = biological target: T1, Epidermal growth factor receptor; assay: Binding affinity to human partial length EGFR L858R mutant (R669 to V1011 residues) expressed in bacterial expression system by kinomescan assay
Procedure, shortened: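 Competition binding against an immobilized active-site-directed ligand; bound kinase quantified by qPCR of its DNA tag. Kd taken from duplicate 11-point dose-response curves.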

[15] = Half life in human S9 fraction; assay type: ADME, subcellular
[16] = biological target: T1, Epidermal growth factor receptor; assay: Binding affinity to human partial length EGFR L858R mutant (R669 to V1011 residues) expressed in bacterial expression system under full equilibrating condition by scanKINETIC assay
Procedure, shortened: (§3)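 Binding kinetics are read from Kd values measured under four dose-response arms. Arm A is full equilibration. Arm B is equilibrate, then 3-fold dilution, then equilibrate. Arm C is partial equilibration. Arm D is predilution followed by full equilibration. Comparing the arms assesses reversibility of binding.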

[17] = biological target: T1, Epidermal growth factor receptor; assay: Binding affinity to human partial length EGFR L858R mutant (R669 to V1011 residues) expressed in bacterial expression system under predilution/full equilibration condition by scanKINETIC assay
Procedure, shortened: as §3

[18] = biological target: T1, Epidermal growth factor receptor; assay: Binding affinity to human partial length EGFR L858R mutant (R669 to V1011 residues) expressed in bacterial expression system under equilibrate/3-fold dilution/eqiulibrate condition by scanKINETIC assay
Procedure, shortened: as §3

[19] = biological target: T1, Epidermal growth factor receptor; assay: Binding affinity to human partial length EGFR L858R mutant (R669 to V1011 residues) expressed in bacterial expression system under partial equilibration condition by scanKINETIC assay
Procedure, shortened: as §3

[20] = Half life in rat S9 fraction; assay type: ADME, subcellular

T1 sequence (P00533 25-1210 L858R limits assumed): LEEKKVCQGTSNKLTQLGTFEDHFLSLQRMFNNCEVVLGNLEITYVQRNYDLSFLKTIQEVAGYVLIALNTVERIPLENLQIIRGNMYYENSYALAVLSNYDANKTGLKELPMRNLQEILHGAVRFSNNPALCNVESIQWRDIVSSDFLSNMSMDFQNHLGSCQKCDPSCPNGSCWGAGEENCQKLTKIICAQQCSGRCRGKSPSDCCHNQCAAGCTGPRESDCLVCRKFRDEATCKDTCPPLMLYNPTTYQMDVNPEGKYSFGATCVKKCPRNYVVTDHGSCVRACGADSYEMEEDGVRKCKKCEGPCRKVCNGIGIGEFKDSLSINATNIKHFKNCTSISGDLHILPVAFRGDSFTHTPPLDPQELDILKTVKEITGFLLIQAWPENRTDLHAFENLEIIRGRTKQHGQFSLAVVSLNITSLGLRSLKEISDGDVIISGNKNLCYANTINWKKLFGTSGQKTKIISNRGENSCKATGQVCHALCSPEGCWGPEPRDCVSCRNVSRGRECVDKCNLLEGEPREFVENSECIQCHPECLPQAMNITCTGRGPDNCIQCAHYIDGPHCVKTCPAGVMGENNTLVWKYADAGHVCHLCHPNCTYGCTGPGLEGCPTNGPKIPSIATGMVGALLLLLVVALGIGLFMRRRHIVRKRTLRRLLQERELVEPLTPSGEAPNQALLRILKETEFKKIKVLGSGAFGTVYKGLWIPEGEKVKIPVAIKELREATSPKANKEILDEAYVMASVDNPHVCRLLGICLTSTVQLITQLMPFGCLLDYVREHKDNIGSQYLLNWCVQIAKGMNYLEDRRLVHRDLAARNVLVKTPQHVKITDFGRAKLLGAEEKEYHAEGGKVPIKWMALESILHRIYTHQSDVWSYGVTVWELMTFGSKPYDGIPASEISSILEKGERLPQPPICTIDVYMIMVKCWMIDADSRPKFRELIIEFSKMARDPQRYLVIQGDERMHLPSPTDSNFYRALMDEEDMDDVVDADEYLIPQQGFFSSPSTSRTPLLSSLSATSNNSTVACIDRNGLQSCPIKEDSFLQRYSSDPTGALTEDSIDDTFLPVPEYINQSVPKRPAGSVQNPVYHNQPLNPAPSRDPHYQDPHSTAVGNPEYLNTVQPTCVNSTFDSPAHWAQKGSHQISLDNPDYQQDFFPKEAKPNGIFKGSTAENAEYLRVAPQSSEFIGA

IC50 [1]: 5.8 nM | IC50 [2]: 25 nM
Structure (SMILES): COc1cc2ncnc(Nc3ccc(OCc4cccc(F)c4)c(Cl)c3)c2cc1NC(=O)CC1CCSS1 (stereo not given)

IC50 [1]: 300 nM
Structure (SMILES): CCOc1cc2ncc(C#N)c(Nc3ccc(F)c(Cl)c3)c2cc1NC(=O)CC1CCSS1 (stereo not given)

IC50 [1]: 413 nM | IC50 [3]: 590 nM | Ratio IC50 (Homo sapiens): 1.4 | IC50 [2]: 658 nM
Structure (SMILES): COc1cc2ncnc(Nc3ccc(Oc4ccc(C)nc4)c(C)c3)c2cc1NC(=O)C1CSSC1

IC50 [1]: 6.5 nM | IC50 [2]: 76 nM
Structure (SMILES): COc1cc2ncnc(Nc3ccc(OCc4cccc(F)c4)c(Cl)c3)c2cc1NC(=O)C1CSSC1

IC50 [1]: > 10000 nM | IC50 [3]: > 10000 nM | IC50 [2]: 8630 nM
Structure (SMILES): Cc1ccc(Oc2ccc(Nc3c(C#N)cnc4ccc(NC(=O)CC5CCSS5)cc34)cc2C)cn1 (stereo not given)

half-life [20]: 27.5 min
Structure (SMILES): CC(C)NCC(O)COc1cccc2ccccc12 (stereo not given) [PROPRANOLOL]

IC50 [1]: > 10000 nM | IC50 [2]: > 10000 nM
Structure (SMILES): Cc1ccc(Oc2ccc(Nc3c(C#N)cnc4ccc(NC(=O)C5CSSC5)cc34)cc2C)cn1

The next lines start with the molecule.

Structure (SMILES): COc1cc2ncnc(Nc3ccc(Oc4ccc(C)nc4)c(C)c3)c2cc1NC(=O)CC1CCSS1 (stereo not given)
GI50 (NCI-H322M [4]): 1070 nM | GI50 (NCI-H460): 110 nM | GI50 (MOLT-4 [5]): 160 nM | TI (MOLT-4 [6]): 16.2 | TI (NCI-H322M [7]): >46.7 | CC50 (CCRF-CEM [8]): > 50000 nM | GI50 (A549): 760 nM | TI (CCRF-CEM [9]): >227 | CC50 (NCI-H322M [10]): > 50000 nM | CC50 (MOLT-4 [11]): > 2600 nM | GI50 (CCRF-CEM [12]): 220 nM

Structure (SMILES): N#Cc1cnc2ccc(NC(=O)C3CSSC3)cc2c1Nc1ccc(OCc2cccc(F)c2)c(Cl)c1
IC50 [1]: 199 nM

Structure (SMILES): CCOc1cc2ncc(C#N)c(Nc3ccc(OCc4cccc(F)c4)c(Cl)c3)c2cc1NC(=O)C1CSSC1
Kd [13]: 110 nM | IC50 [1]: 18 nM | IC50 [3]: 730 nM | Ratio IC50 (Homo sapiens): > 25 | IC50 [2]: 210 nM

Structure (SMILES): CCOc1cc2ncc(C#N)c(Nc3ccc(F)c(Cl)c3)c2cc1NC(=O)CCCCC1CCSS1 (stereo not given)
IC50 [1]: 420 nM

Structure (SMILES): CCOc1cc2ncc(C#N)c(Nc3ccc(OCc4cccc(F)c4)c(Cl)c3)c2cc1NC(=O)CCCCC1CCSS1 (stereo not given)
Kd [14]: 32 nM | IC50 [1]: 33 nM | IC50 [2]: 730 nM

Structure (SMILES): N#Cc1cnc2cc(OC[C@H](O)CO)c(NC(=O)C3CSSC3)cc2c1Nc1ccc(OCc2cccc(F)c2)c(Cl)c1
IC50 [1]: 20 nM | IC50 [2]: 256 nM

Structure (SMILES): O=c1ccc2ccc(O)cc2o1 [UMBELLIFERONE]
half-life [15]: 26.6 min

Structure (SMILES): CCOc1cc2ncc(C#N)c(Nc3ccc(OCc4cccc(F)c4)c(Cl)c3)c2cc1NC(=O)C(CSC(C)=O)CSC(C)=O
Kd [13]: 180 nM | Kd [14]: 16 nM | IC50 [1]: 26.8 nM | IC50 [2]: 340 nM

Structure (SMILES): CC(=O)SCC(CSC(C)=O)C(=O)Nc1cc2c(Nc3ccc(OCc4cccc(F)c4)c(Cl)c3)c(C#N)cnc2cc1OC[C@H](O)CO
Kd [16]: 2.1 nM | Kd [17]: 60 nM | Kd [18]: 58 nM | Kd [19]: 5.9 nM

Structure (SMILES): N#Cc1cnc2ccc(NC(=O)CC3CCSS3)cc2c1Nc1ccc(OCc2cccc(F)c2)c(Cl)c1 (stereo not given)
IC50 [1]: 36 nM | IC50 [3]: 730 nM | Ratio IC50 (Homo sapiens): > 25 | IC50 [2]: 164 nM

Structure (SMILES): CCOc1cc2ncc(C#N)c(Nc3ccc(F)c(Cl)c3)c2cc1NC(=O)C1CSSC1
IC50 [1]: 219 nM

Structure (SMILES): N#Cc1cnc2cc(OC[C@@H](O)CO)c(NC(=O)C3CSSC3)cc2c1Nc1ccc(OCc2cccc(F)c2)c(Cl)c1
IC50 [1]: 9 nM | Kd [16]: 0.7 nM | IC50 [3]: 167 nM | Ratio IC50 (Homo sapiens): > 25 | IC50 [2]: 125 nM | Kd [17]: 16 nM | Kd [18]: 8.4 nM | Kd [19]: 1.9 nM
